Measurements published in ChEMBL document CHEMBL3588754, “Parallel Synthesis of Hexahydrodiimidazodiazepines Heterocyclic Peptidomimetics and Their in Vitro and in Vivo Activities at μ (MOR), δ (DOR), and κ (KOR) Opioid Receptors” (J Med Chem, 2015).
Each block holds one molecule with its values, some of them ahead of it. Calls of active or inactive are those of the source.

What was measured:
Mu-type opioid receptor = Mu-type opioid receptor (Rattus norvegicus, UniProt P33535); assay: Displacement of [3H]DAMGO from mu opioid receptor in rat cortices by competition binding assay
How it was run: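 Rat cortex membranes were prepared in 50 mM Tris pH 7.4, preincubated at 37 °C for 30 min, and resuspended with 2 mg/mL bovine serum. Assay used 2 nM [3H]DAMGO. Binding was stopped by filtration through BSA-soaked GF/B filters, followed by scintillation counting. IC50 was converted to Ki. Values are mean ± SD of two experiments, each in duplicate.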

[1] = target: Delta-type opioid receptor (Rattus norvegicus, UniProt P33533); assay: Displacement of [3H]DPDPE from delta opioid receptor in rat cortices by competition binding assay
How it was run: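 Rat cortex membranes were prepared in 50 mM Tris pH 7.4 with 10 mM MgCl2 and 200 μM PMSF. Assay used 2 nM [3H]DPDPE, incubated 2.5 h at 25 °C. Unlabeled DPDPE defined nonspecific binding. Filtration was through BSA-soaked GF/B filters, with scintillation counting. Ki is mean ± SD of two experiments, each in duplicate.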

[2] = target: Kappa-type opioid receptor (Cavia porcellus, UniProt P41144); assay: Displacement of [3H]U69593 from kappa opioid receptor in guinea pig cortices and cerebella by competition binding assay
How it was run: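 Guinea pig cortex and cerebellum membranes were prepared in 50 mM Tris pH 7.4 with 10 mM MgCl2. Assay used 2 nM [3H]U69,593, incubated 2 h at 25 °C. Unlabeled U50,488 defined nonspecific binding. Filtration was through GF/B filters, with scintillation counting. Ki is mean ± SD of two experiments, each in duplicate.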

Mus musculus [3] = assay: Antinociceptive effect in icv dosed C57BL/6 mouse assessed as tail withdrawal latency measured up to 2 hrs by 55 degC Warm water tail withdrawal assay; type: functional
Mus musculus [4] = assay: Analgesic activity in ip dosed C57BL/6 mouse assessed as inhibition of acetic acid-induced writhing response measured after 5 mins by acetic acid writhing assay; type: functional; conditions: C57BL/6, ip
How it was run: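 Adult male C57BL/6J mice, eight per dose, were given a single graded ip dose in 1:1:8 ethanol/Tween-80/saline vehicle. After 25 min they received 0.9% acetic acid ip. Writhes were counted for 15 min starting 5 min later. % antinociception was taken relative to the ip vehicle group, and ED50 with 95% CI was obtained by regression.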

Mus musculus [5] = assay: Antinociceptive effect in C57BL/6 mouse assessed as tail withdrawal latency measured up to 2 hrs by 55 degC Warm water tail withdrawal assay in presence of 100 nM, icv SNC80; type: functional, organism-based
How it was run: (§1)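 Test agent given to male C57BL/6J mice 2 h before agonist challenge: morphine 10 mg/kg ip, U50,488 10 mg/kg ip, or SNC-80 100 nmol icv. 55 °C warm-water tail withdrawal read 30 min after the agonist. % antinociception relative to baseline latency with 15 s cutoff.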

Serum = assay: Drug uptake in C57BL/6 mouse serum at 30 mg/kg, po after 30 mins by LC-MS/MS analysis; type: ADME, organism-based; conditions: in vivo, 0.5 h
How it was run: (§2)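 Male C57BL/6J mice dosed orally at 30 mg/kg in 1:1:8 ethanol/Tween-80/saline, killed at 30, 60, or 90 min. Serum deproteinized with 4 volumes of cold MeCN. Perfused brains homogenized. Supernatants dried and reconstituted in 20% MeCN. C18 LC–MS/MS with summed ion-transition peak areas. Two mice per time point, mean peak area ± SEM.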

Mus musculus [6] = assay: Antinociceptive effect in C57BL/6 mouse assessed as tail withdrawal latency at 30 mg/kg, po measured up to 2 hrs by 55 degC Warm water tail withdrawal assay; type: functional
Mus musculus [7] = assay: Antinociceptive effect in icv treated C57BL/6 mouse assessed as tail withdrawal latency at 30 nM, icv measured up to 2 hrs by 55 degC Warm water tail withdrawal assay; type: functional
Mus musculus [8] = assay: Antinociceptive effect in C57BL/6 mouse assessed as tail withdrawal latency […] by 55 degC Warm water tail withdrawal assay in presence of 30 mg/kg, sc naloxone methiodide on other side of blood brain barrier impermeable opioid antagonist; type: functional, organism-based
[9] = target: Delta-type opioid receptor (Homo sapiens, UniProt P41143); assay: Agonist activity at delta opioid receptor (unknown origin) expressed in CHO-K1 cells assessed as inhibition of forskolin-induced cAMP accumulation by FRET assay; type: functional, cell-based
How it was run: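 CHO cells stably expressing DOR, plated at 20 000 cells/well (figure legend: 100 000). Exposed to test agent with 4 μM forskolin (legend: 1 μM) in 1× PBS with 1 mM […] for 30 min at rt. HTRF cAMP read-out with europium cryptate and d2 in lysis buffer for 1 h. EC50 ± SEM from three experiments, two replicates each.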

Mus musculus [10] = assay: Antinociceptive effect in C57BL/6 mouse assessed as tail withdrawal latency measured up to 2 hrs by 55 degC Warm water tail withdrawal assay in presence of 10 mg/kg, ip morphine; type: functional, organism-based; how it was run: as §1
Mus musculus [11] = assay: Antinociceptive effect in C57BL/6 mouse assessed as tail withdrawal latency at 10 mg/kg, ip measured up to 2 hrs by 55 degC Warm water tail withdrawal assay; type: functional
Mus musculus [12] = assay: Antinociceptive effect in C57BL/6 mouse assessed as tail withdrawal latency measured at 10 mg/kg, ip […] by 55 degC Warm water tail withdrawal assay in presence of 30 mg/kg, sc naloxone methiodide on same side of blood brain barrier impermeable opioid antagonist; type: functional, organism-based
Mus musculus [13] = assay: Antinociceptive effect in C57BL/6 mouse assessed as tail withdrawal latency measured at 30 nM, icv up to 2 hrs by 55 degC Warm water tail withdrawal assay in presence of 30 nM, icv naloxone methiodide on same side of blood brain barrier impermeable opioid antagonist; type: functional, organism-based
How it was run: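 Adult male C57BL/6J mice, 55 °C warm-water tail withdrawal. Naloxone methiodide pretreatment (30 nmol icv or 30 mg/kg sc) 30 min before the test agent (30 nmol icv in 50% DMSO/saline, or 10 mg/kg ip in 1:1:8 ethanol/Tween-80/saline). Read 30 min after the test agent. % antinociception vs baseline latency with 15 s cutoff. n = 8, mean ± SEM, one-way ANOVA/Tukey.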

Mus musculus [14] = assay: Antinociceptive effect in icv dosed MOR knock out C57BL/6 mouse assessed as tail withdrawal latency measured up to 2 hrs by 55 degC Warm water tail withdrawal assay; type: functional, organism-based
Mus musculus [15] = assay: Antinociceptive effect in icv dosed C57BL/6 mouse assessed as tail withdrawal latency measured up to 2 hrs by 55 degC Warm water tail withdrawal assay in presence of 0.5 mg/kg, sc naltrindole; type: functional, organism-based
Brain = assay: Drug uptake in C57BL/6 mouse brain at 30 mg/kg, po after 30 mins by LC-MS/MS analysis; type: ADME, organism-based; conditions: in vivo, 0.5 h; how it was run: as §2
Mus musculus [16] = assay: Antinociceptive effect in icv dosed C57BL/6 mouse assessed as tail withdrawal latency measured up to 2 hrs by 55 degC Warm water tail withdrawal assay in presence of 4 nmol, icv ICI174864; type: functional, organism-based
Mus musculus [17] = assay: Antinociceptive effect in icv dosed KOR knock out C57BL/6 mouse assessed as tail withdrawal latency measured up to 2 hrs by 55 degC Warm water tail withdrawal assay; type: functional, organism-based
Mus musculus [18] = assay: Antinociceptive effect in C57BL/6 mouse assessed as tail withdrawal latency measured up to 2 hrs by 55 degC Warm water tail withdrawal assay in presence of 10 mg/kg, ip U50488; type: functional, organism-based; how it was run: as §1
Mus musculus [19] = assay: Antinociceptive effect in ip dosed C57BL/6 mouse assessed as tail withdrawal latency measured up to 2 hrs by 55 degC Warm water tail withdrawal assay; type: functional; conditions: C57BL/6, Tail
Mus musculus [20] = assay: Antinociceptive tolerance in C57BL/6 mouse assessed as tail withdrawal latency measured treated at 5 nmol, icv first dose second dose after 8 hrs by 55 degC Warm water tail withdrawal assay; type: functional
How it was run: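 Acute tolerance was tested in C57BL/6J mice, 8 per dose. The first icv dose was given at time 0: 3 nmol morphine or 5 nmol test agent. A second icv dose between 0.3 and 100 nmol followed 8 h later. Tail withdrawal at 55 °C was measured 30 min after the second injection. Tolerance was judged from the shift in ED50 between single and repeated treatment.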

Mus musculus [21] = assay: Toxicity in C57BL/6 mouse assessed as coordinated locomotor activity at 30 nM, icv up to 60 mins; type: organism-based; conditions: in vivo, icv_or_intrathecal, 1 h, 0.03 µM
How it was run: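 Rotorod test after seven habituation trials, the last used as baseline. Test agent 30 nmol icv, vehicle 50% DMSO/saline. Accelerating trials (0–20 rpm, 180 s max) from 10 min over 60 min. Latency to fall expressed as % change from baseline. n = 8–16 per group, repeated-measures/two-way ANOVA with Tukey.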

Mus musculus [22] = assay: Antinociceptive effect in po dosed C57BL/6 mouse assessed as tail withdrawal latency measured up to 2 hrs by 55 degC Warm water tail withdrawal assay; type: functional; conditions: C57BL/6, Tail
Mus musculus [23] = assay: Antinociceptive effect in C57BL/6 mouse assessed as tail withdrawal latency measured at 30 nM, icv […] by 55 degC Warm water tail withdrawal assay in presence of 30 nM, icv naloxone methiodide on other side of blood brain barrier impermeable opioid antagonist; type: functional, organism-based

Compound: CC(C)[C@H]1CN=C2C=C3N[C@@H](Cc4ccc(O)cc4)CN3[C@@H](Cc3ccccc3)CN21
- Ki (Mu-type opioid receptor): 5040 nM
- Ki [1]: ≥ 10000 nM
- Ki [2]: 1950 nM

Compound: CC(C)C[C@H]1CN2C(=CC3=NC[C@H](C(C)C)N3C[C@@H]2Cc2ccc(O)cc2)N1CCc1ccccc1
- Activity (Mus musculus [3]): Dose-dependent effect
- ED50 (Mus musculus [4]): 0.07 mg/kg
- Activity (Mus musculus [5]): Active
- Drug uptake (Serum): Active
- Time (Mus musculus [6]): 110 min
- Time (Mus musculus [7]): 80 min
- Activity (Mus musculus [8]): Active
- EC50 [9]: 366 nM
- Activity (Mus musculus [10]): Active
- Time (Mus musculus [11]): 80 min
- inhibition (Mus musculus [12]): inactive
- inhibition (Mus musculus [13]): inactive
- Ki [1]: 32 nM
- inhibition (Mus musculus [14]): inactive
- inhibition (Mus musculus [15]): inactive
- Drug uptake (Brain): Not Active
- inhibition (Mus musculus [16]): inactive
- inhibition (Mus musculus [17]): inactive
- Activity (Mus musculus [18]): Active
- ED50 (Mus musculus [19]): 5.09 mg/kg
- Ki [2]: 23 nM
- ED50 (Mus musculus [20]): 2.32 nmol
- Activity (Mus musculus [21]): Non-toxic
- ED50 (Mus musculus [22]): 23.2 mg/kg
- Activity (Mus musculus [23]): Active

Compound: CC(C)C[C@H]1CN2C(=CC3=NC[C@H](Cc4ccccc4)N3C[C@@H]2Cc2ccc(O)cc2)N1
- EC50 [9]: 6360 nM
- Ki (Mu-type opioid receptor): 1330 nM
- Ki [1]: 57 nM
- Ki [2]: 3440 nM

Compound: CC(C)C[C@H]1CN2C(=CC3=NC[C@H](Cc4ccccc4)N3C[C@@H]2Cc2ccc(O)cc2)N1CCc1ccccc1
- EC50 [9]: 1640 nM
- Ki (Mu-type opioid receptor): 949 nM
- Ki [1]: 37 nM
- Ki [2]: 642 nM

Compound: Oc1ccc(C[C@H]2CN3C(=CC4=NC[C@H](Cc5ccccc5)N4C[C@@H]3Cc3ccccc3)N2CCc2ccccc2)cc1
- Ki (Mu-type opioid receptor): 3150 nM
- Ki [1]: 1280 nM
- Ki [2]: > 10000 nM

Compound: CC(C)C[C@H]1CN2C(=CC3=NC[C@H](C(C)C)N3C[C@@H]2Cc2ccc(O)cc2)N1
- Ki (Mu-type opioid receptor): 1190 nM
- Ki [1]: 215 nM
- Ki [2]: 209 nM

Compound: Oc1ccc(C[C@H]2CN3C(=CC4=NC[C@H](Cc5ccc(O)cc5)N4C[C@@H]3Cc3ccccc3)N2CCc2ccccc2)cc1
- Ki (Mu-type opioid receptor): 393 nM
- Ki [1]: 50 nM
- Ki [2]: 767 nM

- Ki (Mu-type opioid receptor): 2750 nM
- Ki [1]: 1020 nM
- Ki [2]: 1400 nM
Compound: CC(C)C[C@H]1CN2C(=CC3=NC[C@H](C(C)C)N3C[C@@H]2Cc2ccccc2)N1CCc1ccccc1

Compound: Oc1ccc(C[C@H]2CN3C(=CC4=NC[C@H](Cc5ccc(O)cc5)N4C[C@@H]3Cc3ccc(O)cc3)N2CCc2ccccc2)cc1
- Ki (Mu-type opioid receptor): 246 nM
- Ki [1]: 392 nM
- Ki [2]: 1550 nM
